In PMC8137654 (Bioconjugate chemistry, 2021):
Entries after “also recorded” stand apart in the source; their conditions may differ. Non-standard residues stand in square brackets, D forms with d. Residues, ends and D or L forms follow the SMILES beside them. ξ: configuration not given here. *: point of attachment. X1 = COc1cc(N=Nc2ccccc2[N+](=O)[O-])c(C)cc1N=Nc1ccc(N(C)CCCC(=O)*)cc1; X2 = O=C(O)c1cc(C(=O)*)ccc1-c1c2ccc(=O)cc-2oc2cc(O)ccc12; X3 = O=P(O)(O)C(O)(CCN*)P(=O)(O)O; ξH = NC(Cc1c[nH]cn1)C(=O)O; ξQ = NC(=O)CCC(N)C(=O)O; ξP = O=C(O)C1CCCN1; βAla = NCCC(=O)O

How the values were obtained:
[1] = Adsorption on hydroxyapatite and bone mineral
Ctsk [2] = target: T1, Ctsk (Homo sapiens, UniProt P43235); assay: Kinetics of Ctsk-catalyzed OFS-1 activation in solution; format: biochemical
T1 sequence (P43235 115-329): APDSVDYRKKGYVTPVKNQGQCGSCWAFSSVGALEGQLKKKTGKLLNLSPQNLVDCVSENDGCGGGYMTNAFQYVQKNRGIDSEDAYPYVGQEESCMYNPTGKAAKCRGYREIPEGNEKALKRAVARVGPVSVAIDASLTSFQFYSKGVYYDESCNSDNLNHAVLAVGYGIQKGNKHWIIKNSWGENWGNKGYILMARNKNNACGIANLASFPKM

[3] = test system: RPMI-8226-Luc human multiple myeloma cells engrafted in NSG/BLT humanized mice; assay: In vivo fluorescence imaging of multiple myeloma-induced osteolysis; parameters: species or system mouse
How it was run: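 NSG mice were co-grafted with human CD34+ hematopoietic stem cells, liver and thymus and irradiated (NSG/BLT). RPMI-8226-Luc cells (15×10^6 per mouse, 100 μL) were given by tail vein; controls received vehicle. Seven days later, 100 μL of 50 μM OFS-1 was injected retro-orbitally. In vivo fluorescence and bioluminescence imaging was done 3, 4 and 5 wk after cell injection, plus ex vivo micro-CT. Control n = 1, myeloma mice n = 3.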

human osteoclasts = assay: Activation of OFS-1 adsorbed on HAp by resorbing human osteoclasts; format: cell-based
How it was run: (§1)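 HAp […]-coated polystyrene wells were pre-treated with 5.0 μM OFS-1 and washed with PBS. They were then seeded with human osteoclasts, alone or co-cultured with RPMI-8226-Luc myeloma cells, with or without 30 nM odanacatib. Wells were imaged by bright-field and fluorescence microscopy (time-lapse video) for 24 h at 37 °C to record resorption pits and probe fluorescence.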

[4] = OFS-1 fluorescence in water without enzyme; format: physicochemical; conditions: 10 μM OFS-1 in water, 48 h, 37 °C
Ctsk [5] = target: T1, Ctsk; format: biochemical
How it was run: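 Probe kept in solution at pH 7 with 20 nM initial human Ctsk. Ctsk inhibitor added to the assay mixture at 0, 1, 5, 10, 30, 50 or 100 nM (n = 3). Fluorescence followed over time through a 2 h incubation, with an enzyme-free control.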

[6] = test system: osteoclasts co-cultured with RPMI-8226-Luc human multiple myeloma cells; assay: Activation of OFS-1 on HAp by osteoclasts co-cultured with RPMI-8226-Luc cells; format: cell-based
How it was run: as §1

Ctsk [7] = target: T1, Ctsk; assay: Ctsk-induced fluorogenesis of OFS-1 pre-adsorbed on HAp with/without odanacatib; format: biochemical; conditions: HAp treated overnight with 0.5 μM OFS-1 in 50 mM acetate pH 5.5, washed; 20 nM Ctsk, 37 °C, 2 h
How it was run: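 […] (HAp)-coated polystyrene wells soaked overnight in probe in acetate buffer, then washed repeatedly with water to remove unbound probe. Wells covered with human Ctsk, with Ctsk inhibitor at 0, 1, 5, 10, 30, 50 or 100 nM (n = 3). Fluorescence read at 1 min intervals in a plate reader at 37 °C.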

[8] = ref [14]; cited from earlier work
Ctsk [9] = target: T1, Ctsk; conditions: reported value; ref [25]; cited from earlier work
Ctsk [10] = target: T1, Ctsk; conditions: cited from earlier work

## COc1cc(N=Nc2ccccc2[N+](=O)[O-])c(C)cc1N=Nc1ccc(N(C)CCCC(=O)NCC(=O)NC(Cc2c[nH]cn2)C(=O)N2CCCC2C(=O)NCC(=O)NCC(=O)N2CCCC2C(=O)NC(CCC(N)=O)C(=O)NCC(=O)NCCC(=O)N[C@@H](CCCCNC(=O)c2ccc(-c3c4ccc(=O)cc-4oc4cc(O)ccc34)c(C(=O)O)c2)C(=O)NCCC(O)(P(=O)(O)O)P(=O)(O)O)cc1 (stereo partly drawn) [OFS-1] (X1-G[ξH][ξP]GG[ξP][ξQ]G[βAla]K(X2)-X3)
[1]
  adsorption on HAp and bone mineral: avidly adsorbed by hydroxyapatite (HAp) and bone mineral surfaces; also recorded: strongly and specifically binds to bone surfaces
Ctsk [2]; 25 nM human Ctsk, 50 mM sodium acetate pH 5.5, 2.5 mM EDTA, 1 mM DTT, 37 °C, Supplementary Figure S3
  dependence of fluorescence intensity on OFS-1 concentration: depended linearly on the OFS-1 concentration up to 1 μM
Ctsk [2]; Ctsk 2.5 nM (Fig. 2), 50 mM NaOAc pH 5.5, 37 °C
  catalytic efficiency (kcat/Km): 0.97 × 10^5 M-^1 s-^1
Ctsk [2]; Ctsk 2.5–20 nM, in solution or pre-adsorbed on HAp
  fluorescence on exposure to Ctsk: strong fluorescence
Ctsk [2]; OFS-1 vs literature value of Abz-HPGGPQ-EDN2Ph, ref [25] for the comparator
  cleavage efficiency relative to Abz-HPGGPQ-EDN2Ph (less efficient): only fourfold less efficiently
[3]; 100 μL of 50 μM OFS-1 retro-orbital, weeks after RPMI-8226-Luc cell injection
  time from which distinct in vivo fluorescent signal was detected: 4 wk
[3]; NSG/BLT humanized mice injected with RPMI-8226-Luc cells
  detection relative to myeloma cell luminescence: before the co-localized luminescence of the myeloma cells could be detected
[3]; another mouse, cervical area, post-mortem micro-CT
  in vivo OFS-1 signal relative to tumor site / osteolysis lesions: extensive osteolysis lesions (arrows), which corresponded to the sentinel OFS-1 signal; also recorded: a strong fluorescent signal was detected at (and extending beyond) the bioluminescent tumor site
[3]; physiological level of bone resorption, control n = 1
  in vivo OFS-1 signal in control animals: did not show the OFS-1 signal
Human osteoclasts; control wells, 5.0 μM OFS-1, not seeded with osteoclasts
  OFS-1 fluorescence without osteoclasts: not significantly fluorescent
[4]
  extrinsic fluorescence in water without enzyme: virtually undetectable
Ctsk [5]; OFS-1 0.5 μM, 20 nM Ctsk, in solution, pH 7
  time-course of OFS-1 fluorescent activity: fluorescent activity was immediately observed within 10 min and reached a plateau thereafter
Ctsk [5]; control lacking enzyme, 2 h incubation
  OFS-1 fluorescence without enzyme: essentially unchanged
[6]; OFS-1 5.0 μM pre-treated HAp wells, osteoclasts + RPMI-8226-Luc
  OFS-1 fluorescent signal in co-culture: robust activation of OFS-1 fluorescent signals
[6]; osteoclasts + RPMI-8226-Luc vs solitary osteoclasts
  OFS-1 fluorescent signal compared to solitary osteoclasts: increased by RPMI-8226-Luc cells
Ctsk [7]
  Ctsk-dependent fluorescence of HAp-adsorbed OFS-1: time-course increase of fluorescent intensity; also recorded: Bright Ctsk-dependent fluorescence was again observed

## NCCCC(O)(P(=O)(O)O)P(=O)(O)O [alendronate]
[8]
  bone-affinity: high bone-affinity

## CC(C)(F)C[C@H](N[C@@H](c1ccc(-c2ccc(S(C)(=O)=O)cc2)cc1)C(F)(F)F)C(=O)NC1(C#N)CC1 [odanacatib]
Human osteoclasts; 30 nM odanacatib
  pit formation by osteoclasts with odanacatib: pit formation was again observed
Human osteoclasts; 30 nM odanacatib (Figure S9)
  osteoclast-induced OFS-1 fluorescence with odanacatib: fluorescence was suppressed
[6]; 30 nM odanacatib
  OFS-1 fluorescent signal in co-culture with odanacatib: effectively inhibited

## NCCC(O)(P(=O)(O)O)P(=O)(O)O [pamidronate]
[8]
  bone-affinity: high bone-affinity

## Abz-HPGGPQ-EDN2Ph
Ctsk [9]
  catalytic efficiency: 426000 M⁻¹ s⁻¹

## HPGGPQ
Ctsk [10]; ref [24]
  cleavage by Ctsk: selectively cleaved by Ctsk
Ctsk [10]; well-established cleavage site, no reference at this place
  Ctsk cleavage site (original peptide): Gly-Gly bond
